The IC50 is the concentration at which inhibition is half-maximal. Higher therefore signals weaker potency.

SMILES strings stand for the structures. Calls of active or inactive are those of the source. The calls are words filed in the database; no cut-off is given here.

Assay [1] is described as follows: Cytotoxicity against human 16HBE cells after 48 hrs by CCK-8 assay. The class given is cell-based. The note with it: 16HBE14o-. In outline: (§1)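 Cells treated with a range of largazole concentrations for 48 h. Proliferation read by CCK-8 assay; IC50 derived from the concentration series.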
In general terms: Tetrazolium dyes change colour on reduction, which living cells bring about.

Assay [2] relates to A549. In words: Induction of apoptosis in human A549 cells at 0.3 to 1 uM after 48 hrs by Annexin V and propidium iodide staining-based flow cytometric analysis relative to control. Type of assay: functional. An outline of the steps:
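A549 cells treated for 48 h at 0.3 to 1 μM, stained with Annexin V/PI and analysed by flow cytometry for the apoptotic fraction.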

The target of assay [3] is Transcription factor E2F1 (Homo sapiens) (UniProt Q01094). In words: Induction of E2F1 degradation in human A549 cells at 0.1 uM after 12 hrs by Western blotting analysis in presence of proteasome inhibitor MG-132. Type of assay: cell-based. In outline: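 A549 cells pretreated 2 h with bortezomib (100 nM) or MG-132 (10 μM), then given largazole 0.1 μM for a further 12 h. Lysates Western blotted for E2F1.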
Sequence of Transcription factor E2F1 (Homo sapiens) (Q01094 whole entry): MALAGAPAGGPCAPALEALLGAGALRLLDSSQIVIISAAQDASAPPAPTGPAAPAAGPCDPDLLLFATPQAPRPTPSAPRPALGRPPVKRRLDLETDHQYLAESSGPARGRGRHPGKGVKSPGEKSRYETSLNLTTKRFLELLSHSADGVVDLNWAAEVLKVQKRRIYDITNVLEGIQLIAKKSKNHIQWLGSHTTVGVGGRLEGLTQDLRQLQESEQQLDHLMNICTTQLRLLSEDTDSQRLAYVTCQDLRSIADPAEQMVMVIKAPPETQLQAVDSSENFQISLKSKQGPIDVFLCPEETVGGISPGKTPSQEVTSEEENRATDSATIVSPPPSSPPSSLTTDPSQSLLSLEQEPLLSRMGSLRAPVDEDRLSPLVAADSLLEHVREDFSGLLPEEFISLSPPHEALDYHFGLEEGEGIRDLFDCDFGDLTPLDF
For orientation: Immunoblotting shows a protein as a band on a membrane.

For assay [4], the system named is NCI-H460. Description: Cell cycle arrest in human NCI-H460 cells assessed as accumulation at S phase at 0.1 uM after 24 hrs by propidium iodide staining-based flow cytometric analysis (reference value: 31.6%). The class given is functional.
The target of assay [5] is T1, Retinoblastoma-associated protein (Homo sapiens) (UniProt P06400).
T1 sequence (whole entry): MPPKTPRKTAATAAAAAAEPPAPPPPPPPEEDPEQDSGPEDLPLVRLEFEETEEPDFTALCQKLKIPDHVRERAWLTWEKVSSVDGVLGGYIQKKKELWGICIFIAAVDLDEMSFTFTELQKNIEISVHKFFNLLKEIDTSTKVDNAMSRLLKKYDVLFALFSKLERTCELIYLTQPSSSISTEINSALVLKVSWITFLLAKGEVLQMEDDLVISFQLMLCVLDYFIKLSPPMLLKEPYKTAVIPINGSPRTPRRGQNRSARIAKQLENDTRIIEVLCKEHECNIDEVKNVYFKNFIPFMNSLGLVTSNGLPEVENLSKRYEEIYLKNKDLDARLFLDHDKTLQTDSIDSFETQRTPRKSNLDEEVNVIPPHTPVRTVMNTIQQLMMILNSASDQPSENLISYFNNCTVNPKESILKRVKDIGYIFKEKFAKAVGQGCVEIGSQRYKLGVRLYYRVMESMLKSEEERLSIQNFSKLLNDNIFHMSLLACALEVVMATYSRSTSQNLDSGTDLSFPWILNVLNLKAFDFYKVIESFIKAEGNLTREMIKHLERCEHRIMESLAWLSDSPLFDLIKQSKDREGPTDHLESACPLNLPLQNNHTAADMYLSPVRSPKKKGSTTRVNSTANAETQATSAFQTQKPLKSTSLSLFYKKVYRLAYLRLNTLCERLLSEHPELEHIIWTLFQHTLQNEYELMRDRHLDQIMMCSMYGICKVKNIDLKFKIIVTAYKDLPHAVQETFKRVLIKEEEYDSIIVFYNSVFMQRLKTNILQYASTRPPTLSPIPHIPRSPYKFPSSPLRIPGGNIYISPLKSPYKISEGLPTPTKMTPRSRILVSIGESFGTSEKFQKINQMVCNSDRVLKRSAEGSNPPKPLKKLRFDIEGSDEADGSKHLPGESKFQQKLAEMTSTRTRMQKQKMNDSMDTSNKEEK
In words: Dephosphorylation of Rb in human A549 cells assessed as increase in E2F1-HDAC1 interaction at 0.1 uM after 8 hrs by immunoprecipitation and Western blotting analysis. Type of assay: cell-based. An outline of the steps: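 A549 cells treated with 0.1 μM largazole for 8 h and lysed. Lysates immunoprecipitated, then Western blotted with the indicated antibodies.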

Assay [6] relates to NCI-H460. In words: Cell cycle arrest in human NCI-H460 cells assessed as accumulation at G2 phase at 0.1 uM after 24 hrs by propidium iodide staining-based flow cytometric analysis (reference value: 9.5%). Type of assay: functional. On the technique in general: Flow cytometry measures light scatter and fluorescence of single cells or particles in a stream.
Assay [7] in a line: Cytotoxicity against human 95-D cells after 48 hrs by CCK-8 assay. Type of assay: functional, cell-based. An outline of the steps: as §1
Assay [8] has as its target Transcription factor E2F1 (Homo sapiens) (UniProt Q01094). In words: Induction of E2F1 degradation in human 16HBE cells at 0.1 uM after 12 to 24 hrs by Western blotting analysis. The class given is cell-based. An outline of the steps: (§2)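 Each cell line (16-HBE, 95D, L78, H1975, H460) treated with 0.1 μM largazole for indicated times. Lysates Western blotted for E2F1.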

In assay [9] the test system is A549. Description: Induction of apoptosis in human A549 cells assessed as increase in PARP cleavage at 0.1 uM after 48 hrs by Western blotting analysis. Type of assay: functional, cell-based. An outline of the steps:
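A549 cells exposed to 0.1 μM for a time course, then lysed and Western blotted. Read-outs are pro- and cleaved caspase-9, pro- and active caspase-3, and cleaved PARP.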

Assay [10] concerns the target Histone deacetylase 1 (Homo sapiens) (UniProt Q13547). The conditions noted are these: NCI-H1975, 0.1 uM.
The test system of assay [11] is NCI-H460. Description: Cell cycle arrest in human NCI-H460 cells assessed as accumulation at S phase at 0.06 uM after 24 hrs by propidium iodide staining-based flow cytometric analysis (reference value: 31.6%). Type of assay: functional.
The target in assay [12] is Transcription factor E2F1 (Homo sapiens) (UniProt Q01094). Description: Induction of E2F1 degradation in human L78 cells at 0.1 uM after 12 to 24 hrs by Western blotting analysis. Type of assay: cell-based. An outline of the steps: as §2
Assay [13] relates to A549. In words: Cell cycle arrest in human A549 cells assessed as accumulation at G1 phase at 0.06 uM after 24 hrs by propidium iodide staining-based flow cytometric analysis (reference value: 48.3%). The class given is functional.
For assay [14], the system named is A549. Description: Downregulation of p21 protein expression in human A549 cells at 0.1 uM after 1 hr by Western blotting analysis in presence of protein synthesis inhibitor cycloheximide. The class given is functional, cell-based.
Assay [15] deals with Transcription factor E2F1 (Homo sapiens) (UniProt Q01094). In words: Induction of E2F1 degradation in human NCI-H460 cells at 0.1 uM after 12 to 24 hrs by Western blotting analysis. The class given is cell-based. An outline of the steps: as §2
In assay [16] the test system is NCI-H460. In words: Cell cycle arrest in human NCI-H460 cells assessed as accumulation at G1 phase at 0.06 uM after 24 hrs by propidium iodide staining-based flow cytometric analysis (reference value: 58.9%). The class given is functional.
In assay [17] the target is Transcription factor E2F1 (Homo sapiens) (UniProt Q01094). Description: Inhibition of E2F1 in human A549 cells assessed as downregulation of DHFR gene expression at 0.1 uM after 6 to 36 hrs by RT-PCR analysis. The class given is cell-based. An outline of the steps: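 A549 cells given 0.1 μM over a time course. RNA extracted and RT-PCR run with gene-specific primers. Bands quantified by densitometry and normalized to GAPDH.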

Assay [18] deals with Histone deacetylase 1 (Homo sapiens) (UniProt Q13547). The conditions noted are these: A549, 0.1 uM.
Sequence of Histone deacetylase 1 (Homo sapiens) (Q13547 whole entry): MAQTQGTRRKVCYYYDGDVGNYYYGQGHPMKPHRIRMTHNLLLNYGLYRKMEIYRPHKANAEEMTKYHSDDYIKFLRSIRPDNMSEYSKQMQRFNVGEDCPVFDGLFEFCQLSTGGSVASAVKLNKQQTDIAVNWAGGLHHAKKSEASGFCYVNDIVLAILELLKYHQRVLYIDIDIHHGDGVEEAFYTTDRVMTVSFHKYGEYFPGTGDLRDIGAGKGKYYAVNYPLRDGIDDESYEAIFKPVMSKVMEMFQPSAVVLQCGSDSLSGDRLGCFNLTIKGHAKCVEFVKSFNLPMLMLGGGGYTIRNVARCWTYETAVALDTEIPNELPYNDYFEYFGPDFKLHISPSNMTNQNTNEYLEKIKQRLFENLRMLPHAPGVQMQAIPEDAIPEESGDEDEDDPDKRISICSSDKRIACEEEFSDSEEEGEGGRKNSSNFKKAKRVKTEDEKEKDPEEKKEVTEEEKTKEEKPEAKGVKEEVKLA
The target of assay [19] is Transcription factor E2F1 (Homo sapiens) (UniProt Q01094). In words: Induction of E2F1 translocation from nucleus to cytoplasm in human A549 cells at 0.1 uM after 12 to 24 hrs by DAPI staining-based immunofluorescence analysis. The class given is cell-based. An outline of the steps:
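A549 cells given 0.1 μM largazole for 12 to 24 h. Immunofluorescence with anti-E2F1 antibody, nuclei counterstained with DAPI.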

Assay [20] concerns A549. Description: Upregulation of p21 protein expression in human A549 cells at 0.1 uM after 6 hrs by Western blotting analysis. Type of assay: functional, cell-based. An outline of the steps:
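A549 cells exposed to 0.1 μM over a time course, then lysed and Western blotted for G1 regulators including p21 and p27.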

In the case of `CCCCCCCC(=O)SCC/C=C/[C@@H]1CC(=O)NCc2nc(cs2)C2=N[C@@](C)(CS2)C(=O)N[C@@H](C(C)C)C(=O)O1` [LARGAZOLE], the IC50 in assay [1] was over 10000 nM; in assay [7], 420 nM. Also, the Activity entry is “<=70%” in the assay with A549 [2]; 10.6% in the assay on NCI-H460 [4]; 5.3% with NCI-H460 [6]; 10.4% with NCI-H460 [11]; 90.4% in the assay on A549 [13]; 78.8% with NCI-H460 [16]. Moreover, the outcome (in [3]; in assay [8]; in the assay on A549 [14]) was inactive. Besides, the result (in [5]; in the assay on A549 [9]; in assay [12]; in [15]; in assay [19]; in the assay with A549 [20]) was Active. In addition, the inhibition result in assay [10], in assay [17] and in assay [18] was “Active” in each case.

The record behind these values is ChEMBL document CHEMBL2440054, “Largazole Arrests Cell Cycle at G1 Phase and Triggers Proteasomal Degradation of E2F1 in Lung Cancer Cells” (ACS Med Chem Lett, 2013).
